Source: PubChem BioAssay (several laboratories)
Hits are enriched below; roughly 3.2% of the tested compounds scored in any of these assays.
UBC13 polyUb – human UBC13 polyubiquitination inhibition; UBC13 polyubiquitin chain formation, TR-FRET; P61088; hit rate 0.47% among 330,000; inhibition, % at 20 µM; AID 485273; in the data active = inhibition above about 45%, passing the limit was not always enough
Apaf1 inhib – blocks human Apaf-1 apoptosome activity; O14727; reconstituted apoptosome caspase-3 activity, DEVD-Rh110 fluorescence; inhibition, % at 20 µM; hit rate 0.71% among 330,000; AID 489030; active = inhibition of at least 40% at 20 µM;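 also: plate controls were DMSO wells for no effect and DEVD-CHO caspase inhibitor wells for full effect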
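Material: biochemical Apaf-1 apoptosome reconstitution. Medium: Hepes buffer, pH 7.5. Also added: cytochrome c activation, bis-DEVD rhodamine 110 substrate. Timing: 30 min compound preincubation, 50 min activation, room temperature. Measured by: rhodamine 110 fluorescence at Ex 480/Em 540 nm.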
MEKK2 WT-MEK5 – raises or lowers MEK5 binding to wildtype human MEKK2 PB1 domain; Q9Y2U5; bead flow cytometry, Alexa488-MEK5 binding to MEKK2 WT; actives lie on both sides; binding response (% of control), % at 10 µM; hit rate 1.1% among 290,000; AID 1531; in the data active = binding response below about 67% or above about 130%
MEKK3 PB1 HTS – MEKK3-MEK5 PB1 interaction, increase or decrease; Q99759; bead-based flow cytometry, Alexa488-MEK5 binding to MEKK3; actives lie on both sides; 0 = blocked by unlabeled MEK5, 100 = vehicle; binding response (% of control), % at 10 µM; hit rate 1.4% among 290,000;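 active = binding response more than 3 SD above or below the average of its plate-row segment, actives on both sides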;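 also: Alexa488 bead fluorescence after subtracting the streptavidin-only scavenger bead signal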
Target sequence (Q99759 whole entry, looked up): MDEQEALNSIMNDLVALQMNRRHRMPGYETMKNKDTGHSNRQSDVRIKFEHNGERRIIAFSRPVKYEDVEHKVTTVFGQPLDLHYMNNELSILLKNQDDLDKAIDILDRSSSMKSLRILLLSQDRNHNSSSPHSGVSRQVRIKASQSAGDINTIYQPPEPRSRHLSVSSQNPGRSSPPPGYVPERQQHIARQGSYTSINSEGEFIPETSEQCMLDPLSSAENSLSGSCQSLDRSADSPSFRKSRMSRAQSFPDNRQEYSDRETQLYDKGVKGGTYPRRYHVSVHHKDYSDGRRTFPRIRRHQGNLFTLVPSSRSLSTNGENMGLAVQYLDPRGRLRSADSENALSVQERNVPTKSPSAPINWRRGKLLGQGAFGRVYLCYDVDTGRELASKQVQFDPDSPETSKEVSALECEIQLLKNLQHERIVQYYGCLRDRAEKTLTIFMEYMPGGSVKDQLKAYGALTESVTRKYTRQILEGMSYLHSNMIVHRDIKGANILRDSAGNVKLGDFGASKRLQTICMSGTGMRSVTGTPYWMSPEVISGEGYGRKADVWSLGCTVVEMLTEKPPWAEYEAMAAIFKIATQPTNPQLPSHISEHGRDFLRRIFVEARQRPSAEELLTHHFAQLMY
DSG3 Ab inh – inhibitors of pemphigus antibody binding to human desmoglein-3; DSG3-coupled beads, scFv-anti-DSG3-GFP binding, flow cytometry; hits give low values; P32926; hit rate 0.48% among 310,000; binding (percent of control), % at 10 µM;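 active = binding more than 3 SD below its plate's average and above zero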;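 also: hits lower antibody fragment binding to DSG3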
MEKK2 mut-MEK5 – signal of MEK5 binding to mutant human MEKK2 PB1 domain | bead flow cytometry, Alexa488-MEK5 binding to MEKK2 mutant | percent response, % at 10 µM | hit rate 0.35% among 290,000; in the data active = percent response above about 24%, passing the limit was not always enough
MEKK2wt confirm – raises or lowers MEK5 binding to wildtype human MEKK2, retest. bead flow cytometry, Alexa488-MEK5 binding to MEKK2 WT; actives lie on both sides. hit rate 2.4% among 5,900. AID 1892. shares compounds with MEKK3 PB1 HTS. binding response (% of control), % at 10 µM; in the data active = binding response below about 16% or above about 210%; inactive = in between
MEKK2mut confirm – signal of MEK5 binding to mutant human MEKK2, retest. shares compounds with MEKK3 PB1 HTS. bead flow cytometry, Alexa488-MEK5 binding to MEKK2 mutant. percent response, % at 10 µM. hit rate 2% among 5,900; in the data active = percent response mostly above about 71%, no sharp cut-off; inactive = mostly below about 38%;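 also: higher means compound restores mutant binding toward wildtype level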
MEKK3-MEK5 inh – MEKK3-MEK5 PB1 inhibition, single concentration confirmation. hit rate 1.8% among 5,900. shares compounds with MEKK3 PB1 HTS. binding response (% of control), % at 10 µM. AID 1894. bead flow cytometry, Alexa488-MEK5 binding to MEKK3; hits give low values;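 active = binding response below 72% of control, or above a set upper limit, though filed actives all read lower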;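 also: 100% = DMSO only wells and 0% = binding blocked by excess unlabeled MEK5; lower values mean stronger disruption of MEK5 binding to MEKK3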
Starred values were filed as active, the others as inactive; · = no result shown; [ ] = dose if it differs, or a comment.

SMILES | UBC13 polyUb | Apaf1 inhib | MEKK2 WT-MEK5 | MEKK3 PB1 HTS | DSG3 Ab inh | MEKK2 mut-MEK5 | MEKK2wt confirm | MEKK2mut confirm | MEKK3-MEK5 inh
COc1cc2oc(-c3ccc(O)cc3)cc(=O)c2c(O)c1OC | 7.1 | 2.3 | 107.0 | 110.0 | 101.2 | 7.0 | · | · | ·
CC(C)CC(=O)NC(=S)Nc1ccc(N2CCCC2)c(Cl)c1 | 3.2 | 0.2 | 67.0 | 62.0 | 97.3 | -19.0 | · | · | ·
CN(C)CCCN(C(=O)CCSc1ccccc1)c1nc2cc3c(cc2s1)OCO3 | 20.3 | 1.2 | 153.0* | 110.0 | 107.3 | 12.0 | 126.0 | 10.0 | 99.0
O=C(/C=C/c1ccco1)N(Cc1ccc(F)cc1)C1CCS(=O)(=O)C1 (stereo not drawn) | -6.5 | -12.0 | 63.0*[inhibitor] | 59.0*[inhibitor] | · | -17.0 | 97.0 | -1.0 | 98.0
NC1=NC2(CCCCC2)N=C(Nc2ccc(Br)cc2)N1 | 25.8 | -3.5 | 141.0* | 107.0 | 103.7 | 36.0 | 120.0 | 6.0 | 101.0
COC(=O)[C@]1(Cc2ccccc2)N[C@H](CN(C)C(=O)Nc2ccc(C(F)(F)F)cc2)[C@@H]2C(=O)N(C)C(=O)[C@@H]21 | -0.6 | 11.1 | · | · | 96.3 | · | · | · | ·
Nc1nonc1C(=O)NCCNCc1cc(Br)ccc1OCc1ccccc1F | 4.5 | 17.7 | 113.0 | 81.0 | · | -1.0 | · | · | ·
CC(=O)Nc1ccc2cnn(C(C)=O)c2c1 | · | · | · | · | 106.5 | · | · | · | ·
CC(=O)c1cccc(NC(=O)COc2ccccc2C(=O)c2cc(C#N)c(=O)n(C3CCCCC3)c2)c1 | -0.9 | 12.8 | 93.0 | 93.0 | 83.0 | -4.0 | · | · | ·
CC1(C)CC(=O)C=C(c2n[nH]nc2C2CCCCC2)C1 | · | · | · | · | 104.0 | · | · | · | ·
COCCn1cnc2c1c(=O)n(Cc1ccc(C#N)cc1)c(=O)n2Cc1ccccc1 | 4.1 | 7.0 | 101.0 | 101.0 | · | -2.0 | · | · | ·
Cc1ccc2c(c1)[C@@H]1[C@H](CO2)[C@H](c2ccccc2)[C@]2(C)C(=O)N[C@H](C)C(=O)N12 | 2.3 | 4.6 | · | · | 106.3 | · | · | · | ·
CN1C/C(=C/c2cccnc2)C(=O)/C(=C/c2cccnc2)C1 | · | · | 100.0 | 59.0*[inhibitor] | 97.3 | -1.0 | 99.0 | -4.0 | 103.0
O=C(O)CN1CCN(Cc2ccc(Cl)cc2)C1=O | -4.2 | -10.2 | 97.0 | 96.0 | 95.3 | -3.0 | · | · | ·
CN(C)CCNC(=O)c1c(NC(=O)c2ccccc2)sc2c1CCCC2 | 18.0 | 11.1 | 148.0* | 109.0 | 108.0 | 14.0 | 134.0 | 18.0 | 106.0
COc1ccc(-c2oc3ncnc(NCCCN(C)C)c3c2-c2ccc(OC)cc2)cc1 | 10.5 | 21.2 | 171.0* | 109.0 | 105.7 | 30.0* | 144.0 | 27.0 | 100.0
CC(=O)C[C@H](O)CC(=O)[C@@H]1OC(=O)CCCCCCc2ccccc21 | 5.8 | 8.9 | · | · | 97.2 | · | · | · | ·
CN1C(=O)N(C)C2(c3ccccc3)N(C)C(=O)NC12c1ccccc1 (stereo not drawn) | -4.2 | -6.5 | 50.0 | 35.0*[inhibitor] | 104.2 | -17.0 | 101.0 | 6.0 | 101.0
C[C@H]1C(=O)N(C)CCN1C(=O)c1ccc(OC2CCN(CCc3ccccc3)CC2)cc1 | · | · | · | · | 106.2 | · | · | · | ·
Cc1cc(NS(C)(=O)=O)c(=O)n(Cc2cccc(F)c2)c1 | -6.5 | -13.7 | 20.0*[inhibitor] | 98.0 | 100.2 | 8.0 | 102.0 | -1.0 | 102.0
O=C(CCc1nnc(CCCCc2ccccc2)o1)NCCCc1cccnc1 | 5.1 | -7.7 | 9.0*[inhibitor] | 66.0 | 95.0 | -19.0 | 102.0 | 4.0 | 106.0
COc1cc2c(C(=O)NCCCOC(C)C)cn(CC(C)C)c(=O)c2cc1OC | 3.7 | -7.2 | 87.0 | 81.0*[inhibitor] | 100.7 | -3.0 | 99.0 | 2.0 | 103.0
O=C(/C=C/c1ccc(N2CCC(c3ccccc3)=N2)cc1)c1ccccc1 | -38.7 | 18.3 | · | 78.0 | · | 281.0* | 94.0 | -50.0 | 78.0
O=C1/C(=C/c2cccs2)N=C(c2cccs2)N1Nc1ccccc1 | -13.3 | 9.7 | 57.0*[inhibitor] | 88.0 | 102.8 | -16.0 | 78.0 | -8.0 | 103.0
COc1cccc2[nH]c3c(N4CCC(C)CC4)ncnc3c12 | -3.6 | -5.7 | 104.0 | 90.0 | 103.3 | -7.0 | · | · | ·
SMILES | UBC13 polyUb | Apaf1 inhib | MEKK2 WT-MEK5 | MEKK3 PB1 HTS | DSG3 Ab inh | MEKK2 mut-MEK5 | MEKK2wt confirm | MEKK2mut confirm | MEKK3-MEK5 inh
Cc1cc(C)cc(OCC(O)CN2CCC(CN3C(=O)c4cccc5cccc(c45)C3=O)CC2)c1 (stereo not drawn) | 44.9 | 32.7 | · | · | 111.9 | · | · | · | ·
COC(=O)c1cc(C(=O)OCC(=O)Nc2ccc(N3CCOCC3)cc2)cc([N+](=O)[O-])c1 | 6.7 | -8.2 | · | · | · | · | · | · | ·
C/C=C/c1ccc(OCCCCN(C)Cc2ccccc2)c(OC)c1 | 2.9 | 12.2 | 139.0* | 107.0 | 116.3 | 7.0 | 120.0 | 9.0 | 100.0
O=C(COC(=O)CCC(NC(=O)OCc1ccccc1)C(=O)OCC(=O)Nc1ccccc1)Nc1ccccc1 (stereo not drawn) | 5.4 | 14.8 | 113.0 | 152.0* | · | 1.0 | 109.0 | 4.0 | 103.0
Cc1noc(C)c1CSc1ncnc2sc3c(c12)CCC3 | · | · | 104.0 | 133.0* | · | 3.0 | 97.0 | -6.0 | 98.0
c1ccc(CN2CCN(c3nc(NCc4ccco4)c4ccccc4n3)CC2)cc1 | 22.4 | 12.9 | 168.0* | 112.0 | 103.0 | 29.0 | 167.0 | 46.0 | 111.0
COc1ccc(CSc2nc3ccccc3c(=O)[nH]2)cc1F | -2.1 | 6.1 | 9.0*[inhibitor] | 6.0*[inhibitor] | 103.7 | -23.0 | 100.0 | 0.0 | 104.0
c1ccc(N/N=C2\CCCc3ccccc32)nc1 | -10.1 | 12.5 | 99.0 | 101.0 | · | 2.0 | · | · | ·
CC(C)CN(CCNC(=O)CN1N=C(c2ccc(Cl)cc2)CCC1=O)CC(C)C | 1.3 | 2.9 | 109.0 | 104.0 | 96.0 | 7.0 | · | · | ·
